The values that follow come from PubChem BioAssay.

The nature of experiment [1]: inhibitors of TNFa-induced NFkB p65 translocation, primary screen, imaging, HUVEC, MLSMR starter and 10KST1 sets (AID 438;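 active = inhibition above 20% together with a positive visual image hit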;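 also: compound added about 3h40 before a 20 min TNFalpha stimulation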;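 as to inhibition: signal is the nuclear over cytoplasmic p65 intensity ratio per well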). The note with it: HUVEC TNFa-induced p65 nuclear translocation; cell count: measured here: nuclei count (cytotoxicity indicator), at 2.08 µM; inhibition: at 2 µM, stronger effect = higher value, 0% TNFa-plus-vehicle, 100% no-TNFa wells.
Experiment [2] is described as follows: reduction of polyQ htt aggregates in cells – imaging, exon1htt(103Q)mCFP cells, high-content imaging, primary screen (AID 483;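 active = visual image review flags a hit and inhibition of aggregation exceeds 20%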;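 also: compound exposure lasted 3 days before fixation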;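 as to nuclei count: percent of the per-plate median nuclei count of sample wells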). To be noted: exon1htt(103Q)mCFP cell line, aggregate imaging, at 2 µM; inhibition of aggregation: stronger effect = higher value; nuclei count: measured here: cell count, toxicity.
The nature of experiment [3]: endothelial E-selectin expression blockers – imaging, HUVEC, immunofluorescence, MLSMR starter and 10KST1 sets, primary screen (AID 487;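 active = visually confirmed hit in the image check and inhibition above 20%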;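 as to inhibition: signal is fraction of cell area covered by stained E-selectin grains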;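 as to nuclei count: 100% = median nuclei count of all wells on the same plate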). To be noted: HUVEC TNFalpha-induced E-selectin immunofluorescence imaging, at 2 µM; inhibition: stronger effect = higher value; nuclei count: measured here: cell number, toxicity.
The target of experiment [4] is Voltage-gated potassium channel subunit beta-2 (Rattus norvegicus) (UniProt P62483). The experiment in a line: inhibitors of rat Kvbeta2 reductase activity – biochemical, NADPH fluorescence, primary screen (AID 622;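 active = fluorescence slope higher than the sample average by over 3 SD, cut at about -0.22 in these data, passing the limit was not always enough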;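 also: slope of raw intensity against log time taken from 70 to 1610 s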). To be noted: recombinant KvBeta, 4-cyanobenzaldehyde reduction, at 10 µM, stronger effect = higher value.
Experiment [5] has the same target. Put plainly: enhancers of rat Kvbeta2 NADPH turnover – biochemical, NADPH fluorescence, primary screen (AID 623).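 Also: fluorescence intensity change per second fitted from 20 to 320 s.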 To be noted: Recombinant KvBeta, NADPH fluorescence decrease slope, 10 min; at 10 µM; stronger effect = lower value.
In experiment [6] the target is Muscarinic acetylcholine receptor M4 (Homo sapiens) (UniProt P08173). The experiment in a line: M4-linked GIRK flux change, two-sided – cell-based, HEK293 M4/GIRK, thallium flux, BTC-AM, M4 allosteric agonist project, primary screen (AID 625;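 active = fluorescence slope after compound addition differing from the mean of all tested samples at 99.7% confidence, mostly higher but some lower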;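 also: thallium influx through GIRK channels coupled to M4 in HEK293 cells with BTC-AM dye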). The note with it: at 10 µM, actives lie on both sides. The gist of the method: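 System: HEK293 cells with M4 receptor and GIRK channels | Incubation: Cells overnight at 37 °C, BTC-AM loading 1 h, reads 2 min total | Technique: Kinetic BTC-AM fluorescence sampled at 1 Hz, 10 s pre-addition baseline | Measure: Post-addition slope, 15–24 s, of baseline-normalized fluorescence | Control set: Carbachol positive, DMSO negative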

The nature of experiment [7]: blockers of RIG-like receptor reporter activation – cell-based, Sendai virus stimulus, luciferase, 10K MLSCN set, TLR/RLR signaling modifier project, primary screen (AID 602276;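 active = inhibition at or above 50% at 10 µM; inactive = inhibition below 50%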;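 also: firefly luciferase from ISG56 promoter only with Renilla not read in this screen; 0% = Sendai virus plus DMSO and 100% = medium plus DMSO without virus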). To be noted: HEK293 RL24 IRF3 luciferase reporter, at 10 µM, stronger effect = higher value. A general note: Reporter assays use an easily measured gene product as a stand-in for the process of interest.

Experiment [8] can be described thus: TLR3 IRF3 reporter activation blockers – cell-based, poly I:C stimulus, luciferase, 10K MLSCN set, primary screen (AID 602277;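 active = inhibition of the reporter signal at or above 50%; inactive = inhibition below 50%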). The note with it: HEK293-TLR3 RL24 IRF3 luciferase reporter, at 10 µM, stronger effect = higher value.

Active and inactive are the calls of the source.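 The calls were made as follows, unless noted: active = NADPH fluorescence slope more negative than the mean of all samples by about 3 SD, 99.7% confidence; inactive = the rest.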

Muscarinic acetylcholine receptor M4 (Homo sapiens), sequence (P08173 whole entry, looked up): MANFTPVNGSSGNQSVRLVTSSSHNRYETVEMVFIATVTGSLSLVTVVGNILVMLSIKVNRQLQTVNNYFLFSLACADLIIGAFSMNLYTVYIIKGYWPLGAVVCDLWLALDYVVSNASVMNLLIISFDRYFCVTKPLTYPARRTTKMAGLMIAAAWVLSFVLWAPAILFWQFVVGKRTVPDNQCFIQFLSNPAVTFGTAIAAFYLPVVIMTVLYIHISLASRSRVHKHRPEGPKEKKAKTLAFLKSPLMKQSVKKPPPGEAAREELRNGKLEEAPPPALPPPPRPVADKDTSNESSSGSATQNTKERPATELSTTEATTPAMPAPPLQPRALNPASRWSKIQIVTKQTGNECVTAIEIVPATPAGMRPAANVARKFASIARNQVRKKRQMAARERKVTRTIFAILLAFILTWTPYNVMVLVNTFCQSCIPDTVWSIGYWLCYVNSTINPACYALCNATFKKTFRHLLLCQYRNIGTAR
Voltage-gated potassium channel subunit beta-2 (Rattus norvegicus), sequence (P62483 whole entry, looked up): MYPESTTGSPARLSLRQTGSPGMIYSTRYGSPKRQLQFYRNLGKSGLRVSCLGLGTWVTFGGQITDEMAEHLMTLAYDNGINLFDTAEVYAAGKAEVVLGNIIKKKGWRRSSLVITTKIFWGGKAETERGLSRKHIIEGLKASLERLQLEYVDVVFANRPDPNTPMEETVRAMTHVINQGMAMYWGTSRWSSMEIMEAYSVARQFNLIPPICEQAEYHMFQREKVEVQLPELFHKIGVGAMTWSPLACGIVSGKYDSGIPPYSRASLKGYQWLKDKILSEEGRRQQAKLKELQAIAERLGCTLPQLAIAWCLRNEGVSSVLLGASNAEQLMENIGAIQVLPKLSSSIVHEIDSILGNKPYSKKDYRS

Broadly, the inhibition is the change of the read-out against control, counted positive when it falls. Turning to `O=C(c1cnsn1)N1CCN(c2ccccn2)CC1`, in experiment [1], the cell count was determined as 277. The inhibition in experiment [1] was 9.3% (inactive); in experiment [3] it was 1.4% (inactive); in experiment [7] it was 4.49% (inactive); in experiment [8], -0.785% (inactive). Also, in experiment [2], the inhibition of aggregation is 4% (inactive). Further, the nuclei count in experiment [2] was found to be 82.9%; in experiment [3] it was 95.4%. The fluorescence slope is -0.45 (inactive) in experiment [4] and 0.00527 (inactive) in experiment [6]. Besides, the NADPH fluorescence slope in experiment [5] is -2.9e-05 (inactive).
As to `CNC(=O)Nc1cccc(C(F)(F)F)c1`, the cell count in experiment [1] was found to be 299. In addition, the inhibition was -3.3% (inactive) in experiment [1], -46.4% (inactive) in experiment [3], 0.0526% (inactive) in experiment [7] and 4.51% (inactive) in experiment [8]. In experiment [2], the inhibition of aggregation was -31% (inactive). For the same molecule, the nuclei count in experiment [2] amounted to 97.6%; in experiment [3], 130%. Moreover, the results for the fluorescence slope in experiment [4] and in experiment [6] were -0.566 (inactive) and 0.00624 (inactive), respectively. Moreover, the NADPH fluorescence slope in experiment [5] is -5.5e-05 (inactive).
For the molecule `CCN1CCN(C(=O)c2ccc3c(=O)n(C4CCCC4)c(=S)[nH]c3c2)CC1`, in experiment [1], the cell count is 507. The inhibition in experiment [1] is -4.3% (inactive); in experiment [3] it was -19.6% (inactive); in experiment [7], -15.8% (inactive); in experiment [8], -6.81% (inactive). The inhibition of aggregation in experiment [2] is 8.5% (inactive). Moreover, the figures for the nuclei count in experiment [2] and in experiment [3] were 82.3% and 111%, respectively. Besides, the fluorescence slope was -0.517 (inactive) in experiment [4] and 0.00572 (inactive) in experiment [6]. The NADPH fluorescence slope in experiment [5] is 6.6e-05 (inactive).
Turning to `COc1ccc(-c2noc(CN3C(=O)c4ccccc4C3=O)n2)cc1`, the cell count in experiment [1] amounted to 551. Moreover, the inhibition in experiment [1] is 8.9% (inactive); in experiment [3], -19.9% (inactive); in experiment [7], 0.341% (inactive); in experiment [8] it was -2.38% (inactive). The inhibition of aggregation in experiment [2] is 4.4% (inactive). The nuclei count in experiment [2] turned out to be 90.5%; in experiment [3], 108%. The fluorescence slope in experiment [4] is -0.551 (inactive); in experiment [6], 0.00296 (inactive). Besides, the NADPH fluorescence slope in experiment [5] was -4.8e-05 (inactive).
`c1ccc2c(NC3CCCC3)nnc(NC3CCCC3)c2c1`: the cell count in experiment [1] was 797. Further, the inhibition is 7.4% (inactive) in experiment [1], -69.1% (inactive) in experiment [3], 7.77% (inactive) in experiment [7] and 7.29% (inactive) in experiment [8]. In addition, the inhibition of aggregation in experiment [2] was -6.1% (inactive). For the same molecule, the nuclei count in experiment [2] came out at 106%; in experiment [3], 131%. Besides, the fluorescence slope in experiment [4] is -0.419 (inactive); in experiment [6], 0.00394 (inactive). For the same molecule, the NADPH fluorescence slope in experiment [5] was 2.2e-05 (inactive).
Take `Cn1cc(CC(=O)Nc2cccc(C#N)c2)c2ccccc21`: the cell count in experiment [1] is 414. Moreover, the inhibition was -0.7% (inactive) in experiment [1], 13.7% (inactive) in experiment [3], 3.88% (inactive) in experiment [7] and -0.551% (inactive) in experiment [8]. Also, in experiment [2], the inhibition of aggregation was 23.9% (inactive). The nuclei count in experiment [2] came out at 83.5%; in experiment [3] it was 97.2%. The fluorescence slope in experiment [4] is -0.47 (inactive); in experiment [6] it was 0.00535 (inactive). For the same molecule, in experiment [5], the NADPH fluorescence slope is -1.8e-05 (inactive).
With `O=C(CN1C(=O)COc2ccccc21)NCCCN1CCc2ccccc2C1`, the cell count in experiment [1] worked out at 698. In addition, the inhibition in experiment [1] is -5.4% (inactive); in experiment [3], -13.4% (inactive); in experiment [7], 11.3% (inactive); in experiment [8] it was 33.1% (inactive). Also, in experiment [2], the inhibition of aggregation was -7.3% (inactive). Also, the nuclei count in experiment [2] and in experiment [3] was 106% throughout. The fluorescence slope is -0.625 (inactive) in experiment [4] and 0.00746 (inactive) in experiment [6]. In experiment [5], the NADPH fluorescence slope is 1.2e-05 (inactive).
As for `CCC1CCCCN1S(=O)(=O)c1ccc(C(=O)Nc2nnc(-c3cccs3)o2)cc1` (centres undefined), the cell count in experiment [1] stood at 404. Also, the inhibition in experiment [1] is 5.3% (inactive); in experiment [3] it was -211% (inactive); in experiment [7], 10.8% (inactive); in experiment [8], 16.6% (inactive). Further, the inhibition of aggregation in experiment [2] was 8.5% (inactive). Also, the values for the nuclei count in experiment [2] and in experiment [3] were 97% and 111%, respectively. The fluorescence slope in experiment [4] was -0.486 (inactive); in experiment [6], 0.0055 (inactive). For the same molecule, in experiment [5], the NADPH fluorescence slope is -0.000271 (inactive).
Regarding `CSc1nnc2c3ccccc3n(Cc3ccccc3)c2n1`, the cell count in experiment [1] is 295. The inhibition was -0.5% (inactive) in experiment [1], 30.6% (inactive) in experiment [3], 19.7% (inactive) in experiment [7] and 17% (inactive) in experiment [8]. In addition, in experiment [2], the inhibition of aggregation is 3.5% (inactive). Also, the nuclei count turned out to be 92.5% in experiment [2] and 86.1% in experiment [3]. In addition, the fluorescence slope in experiment [4] is -0.45 (inactive); in experiment [6], 0.00511 (inactive). The NADPH fluorescence slope in experiment [5] is -4.8e-05 (inactive).
Regarding `O=C1c2ccccc2NC(c2ccco2)N1O` (centres undefined), in experiment [1], the cell count was 426. Further, the inhibition in experiment [1] is 3% (inactive); in experiment [3], -169% (inactive); in experiment [7], 8.36% (inactive); in experiment [8] it was 10.8% (inactive). Moreover, the inhibition of aggregation in experiment [2] was -3.7% (inactive). Also, the values for the nuclei count in experiment [2] and in experiment [3] were 110% and 132%, respectively. Moreover, the figures for the fluorescence slope in experiment [4] and in experiment [6] were -0.579 (inactive) and 0.006 (inactive), respectively. Besides, the NADPH fluorescence slope in experiment [5] is -2.1e-05 (inactive).
Turning to `Cc1nc(C)c(C(=O)C2=C(O)C(=O)N(CCN3CCOCC3)C2c2cccnc2)s1` (centres undefined), the cell count in experiment [1] came to 256. For the same molecule, the inhibition in experiment [1] is -0.4% (inactive); in experiment [3], -7.1% (inactive); in experiment [7], 17.2% (inactive); in experiment [8], 22.7% (inactive). In addition, the inhibition of aggregation in experiment [2] was 22.5% (inactive). For the same molecule, the results for the nuclei count in experiment [2] and in experiment [3] were 92.8% and 96.9%, respectively. Further, the results for the fluorescence slope in experiment [4] and in experiment [6] were -0.557 (inactive) and 0.0026 (inactive), respectively. In experiment [5], the NADPH fluorescence slope was -0.000101 (inactive).
Regarding `Cc1ccc(S(=O)(=O)NCCCNC(=O)N2CCOCC2)cc1`, the cell count in experiment [1] was 769. Moreover, the inhibition in experiment [1] was -4.3% (inactive); in experiment [3] it was -103% (inactive); in experiment [7], 17.8% (inactive); in experiment [8], 16.7% (inactive). Moreover, in experiment [2], the inhibition of aggregation is 1.3% (inactive). Also, the nuclei count in experiment [2] was 104%; in experiment [3] it was 129%. In addition, the fluorescence slope in experiment [4] is -0.461 (inactive); in experiment [6], 0.00502 (inactive). Further, the NADPH fluorescence slope in experiment [5] is -4.9e-05 (inactive).
In the case of `Cc1ccccc1S(=O)(=O)Cc1ccc(C(=O)NCc2cccnc2)o1`, in experiment [1], the cell count amounted to 596. Besides, the inhibition in experiment [1] is -2.3% (inactive); in experiment [3] it was 9.8% (inactive); in experiment [7] it was 16.7% (inactive); in experiment [8], 19.4% (inactive). Further, the inhibition of aggregation in experiment [2] was 9% (inactive). For the same molecule, the nuclei count is 105% in experiment [2] and 112% in experiment [3]. Besides, the fluorescence slope in experiment [4] was -0.546 (inactive); in experiment [6] it was 0.00552 (inactive). Besides, in experiment [5], the NADPH fluorescence slope is 4e-05 (inactive).
With `O=C(c1cccn2c(=O)c3cc(Cl)ccc3nc12)N1CCOCC1`, the cell count in experiment [1] was determined as 488. Also, the inhibition was -23.1% (inactive) in experiment [1], -117% (inactive) in experiment [3], 7.46% (inactive) in experiment [7] and 19.6% (inactive) in experiment [8]. Moreover, in experiment [2], the inhibition of aggregation is 10% (inactive). Moreover, the nuclei count in experiment [2] amounted to 106%; in experiment [3], 140%. The figures for the fluorescence slope in experiment [4] and in experiment [6] were -0.027 (inactive) and 0.00457 (inactive), respectively. Also, the NADPH fluorescence slope in experiment [5] was 8.6e-06 (inactive).
